Assay results from different studies.
Cell line: HepG2
Effect on: cell growth or viability

Structure (SMILES) | method | time | IC50
Cc1noc(-c2nn(Cc3ccc(Cl)cc3Cl)c3ccccc23)n1 | – | 48 h | 51.4 µM
COc1cc([C@@H]2c3cc4c(cc3[C@@H](O[C@@H]3O[C@@H]5CO[C@@H](C)O[C@H]5[C@H](O)[C@H]3O)[C@H]3COC(=O)[C@H]23)OCO4)cc(OC)c1O | MTT | 75 h | 45.9 µM
Clc1ccc(Cn2nc(-c3nc(-c4ccccc4)no3)c3ccccc32)c(Cl)c1 | – | 48 h | 59.9 µM
COc1cccc2c1C(=O)c1c(O)c3c(c(O)c1C2=O)C[C@@](O)(C(=O)CO)C[C@@H]3O[C@H]1C[C@H](N)[C@H](O)[C@H](C)O1 | MTT | – | 0.46 µM
CC(C)[C@@H](C)NC(=O)c1cc(-c2cc3ccccc3n2C)cc(C(=O)NCCc2ccccn2)n1 | CCK-8 | – | 12.7 µM
O=C1CS/C(=N\c2cc(C(F)(F)F)ccc2-c2nnc(N3C(=O)CS/C3=N\c3cccc(Cl)c3)s2)N1c1cccc(Cl)c1 | MTT | – | 58.1 µM
COc1ccc(N(Cc2csc(-c3ccc(C)cc3)n2)C(=O)CCCCCC(=O)NO)cc1 | MTT | 72 h | 0.19 µM
CCCNC(=S)N/N=C/c1cccc2cc3ccccc3nc12 | MTT | 48 h | > 50 µM
CC1=CC(=O)c2ccccc2C1=O | MTT | – | 9.25 µM
Fc1ccc(NC(=S)N/N=C/c2cccc3cc4ccccc4nc23)cc1 | MTT | 48 h | > 50 µM
C#Cc1cccc(Nc2ncnc3cc(OCCOC)c(OCCOC)cc23)c1 | LDH | 48 h | 2.07 µM
CC(C)c1nc(N(C)S(C)(=O)=O)nc(-c2ccc(F)cc2)c1/C=C/[C@@H](O)C[C@@H](O)CC(=O)O | MTT | 24 h | 59.1 µg/mL
COc1ccc(C[C@H](N)C(=O)N[C@H]2[C@@H](O)[C@H](n3cnc4c(N(C)C)ncnc43)O[C@@H]2CO)cc1 | resazurin | 72 h | 1.25 µM
CCN(CC)CCNC(=O)c1c(C)[nH]c(/C=C2\C(=O)Nc3ccc(F)cc32)c1C | SRB | – | 1.35 µM
CN1CCC(NC2CCc3[nH]c4c(C(N)=O)ccc(-c5ccccc5Cl)c4c3C2)CC1 (stereo not drawn) | – | 96 h | 0.0202 µM
O=C1CS/C(=N\c2cc(C(F)(F)F)ccc2-c2nnc(N3C(=O)CS/C3=N\c3ccc(F)c(O)c3)s2)N1c1ccc(F)c(O)c1 | MTT | – | 22.5 µM
COc1ccc(NC(=S)N/N=C/c2cccc3cc4ccccc4nc23)cc1 | MTT | 48 h | > 50 µM
CC(=O)O[C@@H]1[C@@H](OC(C)=O)[C@H](OC(C)=O)CO[C@H]1n1cc(Cn2c(C(=O)/C=C/c3ccc(F)cc3)nc3ccccc32)nn1 | LDH | 48 h | 1.67 µM
N=C(CC(O)c1cc2c(F)cc(F)cc2c2cc(C(F)(F)F)ccc12)Nc1ccc(F)c(F)c1 (stereo not drawn) | neutral red | 24 h | 7.8 µM
C#CCNC(=O)c1c(-c2ccc(OC)cc2)oc2ccc(O)c(CN3CCCCC3)c12 | resazurin | 18 h | 53.2 µM
O=C1CSC(=Nc2cc([N+](=O)[O-])ccc2[N+](=O)[O-])N1c1nnc(-c2ccc(C(F)(F)F)cc2N=C2SCC(=O)N2c2cc([N+](=O)[O-])ccc2[N+](=O)[O-])s1 | MTT | – | 80.2 µM

Structure (SMILES) | method | time | IC50
COc1cccc2c1C(=O)c1c(O)c3c(c(O)c1C2=O)C[C@@](O)(C(=O)CO)C[C@@H]3O[C@H]1C[C@H](N)[C@H](O)[C@H](C)O1 | – | 96 h | 0.109 µM
Clc1ccc(Cn2nc(-c3ncc(-c4ccccc4)s3)c3ccccc32)c(Cl)c1 | – | 48 h | 129 µM
O=C1CS/C(=N\c2cc(C(F)(F)F)ccc2-c2nnc(N3C(=O)CS/C3=N\c3cc(O)cc(Br)c3)s2)N1c1cc(O)cc(Br)c1 | MTT | – | 70.4 µM
Fc1ccc2c(-c3nnc(Cc4ccccc4)s3)nn(Cc3ccc(Cl)cc3Cl)c2c1 | – | 48 h | 230 µM
C/C(=C\C(=O)N[C@H](C(=O)N1CCC[C@H]1C(=O)N(c1ccccc1)c1ccc(I)cc1)C(C)(C)C)c1ccc(OP(=O)(O)O)cc1 | CCK-8 | – | 6.09 µM
CC(=O)O[C@@H]1[C@@H](OC(C)=O)[C@H](OC(C)=O)CO[C@H]1n1cc(Cn2c(C(C)=O)nc3ccccc32)nn1 | LDH | 48 h | 1.65 µM
C#CCOc1ccc2oc(-c3ccc(OC)cc3)c(C(=O)OCC)c2c1CN1CCCCC1 | resazurin | – | 34.5 µM
c1ccc(-c2noc(-c3nn(Cc4ccncc4)c4ccccc34)n2)cc1 | – | 48 h | 32.9 µM
COc1ccc(N=C2SCC(=O)N2c2nnc(-c3ccc(C(F)(F)F)cc3N=C3SCC(=O)N3c3ccc(OC)cc3)s2)cc1 | MTT | – | 70.1 µM
O=C(/C=C/c1ccc(F)cc1)c1nc2ccccc2n1Cc1cn([C@@H]2O[C@H](CO)[C@H](O)[C@H](O)[C@H]2O)nn1 | LDH | 48 h | 1.64 µM
COc1cccc(N=C2SCC(=O)N2c2nnc(-c3ccc(C(F)(F)F)cc3N=C3SCC(=O)N3c3cccc(OC)c3)s2)c1 | MTT | – | 80.1 µM
O=[N+]([O-])c1ccc(NC(=S)N/N=C/c2cccc3cc4ccccc4nc23)cc1 | MTT | 48 h | > 50 µM
c1ccc(Cc2nnc(-c3nn(Cc4ccccc4)c4ccccc34)o2)cc1 | – | 48 h | 68.6 µM
COc1ccc(N(Cc2csc(-c3ccc(Br)cc3)n2)C(=O)CCCCCC(=O)NO)cc1 | MTT | 72 h | 0.57 µM
FC(F)(F)CN1CC(n2cc(Oc3ccn4nc(Cl)cc4n3)cn2)C1 | – | – | > 512 µM
CN(C)C1CCc2[nH]c3c(C(N)=O)ccc(-c4ccccc4Cl)c3c2C1 (stereo not drawn) | – | – | 0.26 µM
Fc1ccc2c(-c3nnc(Cc4ccccc4)s3)nn(Cc3ccccc3)c2c1 | – | 48 h | 29.1 µM
COc1cccc2c1C(=O)c1c(O)c3c(c(O)c1C2=O)C[C@@](O)(C(=O)CO)C[C@@H]3O[C@H]1C[C@H](N)[C@H](O)[C@H](C)O1 | LDH | 48 h | 3.81 µM
COc1ccc2c(-c3nc(-c4ccccc4)no3)nn(Cc3ccncc3)c2c1 | – | 48 h | 68.1 µM
O=C1CS/C(=N\c2cc(C(F)(F)F)ccc2-c2nnc(N3C(=O)CS/C3=N\c3ccc(Cl)cc3)s2)N1c1ccc(Cl)cc1 | MTT | – | 48.1 µM
C#CCn1c(C2CC(c3ccc(F)cc3)=NN2C(C)=O)nc2ccccc21 (stereo not drawn) | LDH | 48 h | 3.25 µM
